In ChEMBL document CHEMBL4321829, “Chagas Disease Drug Discovery: Multiparametric Lead Optimization against Trypanosoma cruzi in Acylaminobenzothiazole Series” (J Med Chem, 2019):

Experiments:
[1] = test system: H9c2; test: Cytotoxicity against rat H9c2 cells assessed as reduction in cell viability; type: cell-based
[2] = Selectivity index, ratio of IC50 for rat H9c2 cells to IC50 for antitrypanosomal activity against Trypanosoma cruzi Tulahuen trypomastigotes beta-galactosidase infected in rat H9c2 cells; type: toxicity, cell-based; details: read-out: Ratio IC50
[3] = test system: Trypanosoma cruzi; test: Antitrypanosomal activity against Trypanosoma cruzi Tulahuen trypomastigotes beta-galactosidase infected in rat H9c2 cells measured after 72 hrs by DRAQ5 DNA dye based confocal microscopic analysis; type: functional, organism-based; details: H9c2, 72 h
[4] = test system: Trypanosoma cruzi; test: Antitrypanosomal activity against Trypanosoma cruzi Tulahuen C4 trypomastigotes harboring beta-galactosidase infected in mouse 3T3 cells after 90 mins by luminescence based assay; type: functional, organism-based; details: Tulahuen C4, NIH3T3, 1.5 h
[5] = Intrinsic clearance in human liver microsomes at 0.5 uM in presence of NADPH measured up to 45 mins by UPLC/MS/MS analysis; type: ADME, Microsome; details: 0.75 h
Method in brief: (§1)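 Compound at 0.5 μM was incubated with male CD1 mouse or human liver microsomes (0.5 mg/mL in 50 mM potassium phosphate, pH 7.4). The reaction was started with excess NADPH. Samples were taken at 0 and serial times up to 45 min, quenched in acetonitrile with internal standard and analysed by UPLC/MS/MS. Clint (mL/min/g tissue) was derived from t1/2 of parent remaining. Midazolam was the positive control.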

[6] = Intrinsic clearance in CD-1 mouse liver microsomes at 0.5 uM in presence of NADPH measured up to 45 mins by UPLC/MS/MS analysis; type: ADME, Microsome; details: 0.75 h; method in brief: as §1

| Compound | IC50 [3] [µM] | CLH [5] [mL/min/g] | CLH [6] [mL/min/g] | IC50 [1] [µM] | selectivity ratio [2] | IC50 [4] [µM] |
| --- | --- | --- | --- | --- | --- | --- |
| CN(C(=O)C1CC1)c1nc2ccc(Cl)cc2s1 | 25 | – | – | > 50 | > 2 | – |
| CCN(C(=O)C1CC1)c1nc2ccc(Cl)cc2s1 | > 50 | – | – | > 50 | 1 | – |
| CCCCN(C(=O)C1CC1)c1nc2ccc(Cl)cc2s1 | > 50 | – | – | > 50 | 1 | – |
| CCS(=O)(=O)c1cc2sc(NC(=O)C3CC3)nc2cc1F | 42 | – | – | > 50 | > 1 | – |
| CC(=O)N(CCCN(C)C)c1nc2ccc(C)cc2s1 | – | – | – | – | – | 0.236 |
| N#Cc1cc2nc(NC(=O)C3CC3)sc2cc1C(F)(F)F | > 50 | – | – | 15.5 | – | – |
| Cc1cc2nc(NC(=O)C3CC3)sc2cc1C(F)(F)F | 26 | – | – | 36 | 1 | – |
| O=C(Nc1nc2c(Cl)cccc2s1)C1CC1 | > 50 | – | – | > 50 | – | – |
| CC(C)(C)c1ccc2nc(NC(=O)C3CC3)sc2c1 | 7.85 | – | – | 32 | 4 | – |
| O=C(Nc1nc2cc(C(F)(F)F)c(F)cc2s1)C1CC1 | 35 | – | – | 46 | 1 | – |
| Clc1ccc2nc(NCC3CC3)sc2c1 | 27 | – | – | > 50 | > 2 | – |
| CCCC(=O)Nc1nc2ccc(Cl)cc2s1 | 4.73 | – | – | > 50 | > 11 | – |
| O=C(CC1CC1)Nc1nc2ccc(Cl)cc2s1 | 5.4 | – | – | > 50 | > 9 | – |
| CNS(=O)(=O)c1cc2sc(NC(=O)C3CC3)nc2cc1F | 26 | – | – | > 50 | > 2 | – |

The remaining molecules from weak to strong by IC50 [3], led by results:

| IC50 [3] [µM] | CLH [5] [mL/min/g] | CLH [6] [mL/min/g] | Compound | IC50 [1] [µM] | selectivity ratio [2] | IC50 [4] [µM] |
| --- | --- | --- | --- | --- | --- | --- |
| 4.4 | – | – | O=C(Nc1nc2ccc(Cl)cc2s1)C1COC1 | > 50 | > 11 | – |
| 2.3 | – | – | N#Cc1cc2sc(NC(=O)C3CC3)nc2cc1F | > 50 | > 22 | – |
| 0.95 | – | – | CC(C)(C)C(=O)Nc1nc2ccc(Cl)cc2s1 | > 50 | > 52 | – |
| 0.25 | – | – | CC(C)C(=O)Nc1nc2cc(F)c(C(F)(F)F)cc2s1 | > 50 | > 200 | – |
| 0.14 | 10.4 | 125 | CCc1ccc2nc(NC(=O)C3CC3)sc2c1 | > 50 | > 357 | – |
| 0.13 | – | – | CC(C)(F)C(=O)Nc1nc2ccc(C(F)(F)F)cc2s1 | > 50 | > 384 | – |
| 0.04 | 1.57 | 3.06 | O=C(Nc1nc2ccc([N+](=O)[O-])cc2s1)C1CC1 | > 50 | > 1200 | – |
